Laboratory results from ChEMBL document CHEMBL1151475, “Thiopurine drugs azathioprine and 6-mercaptopurine inhibit Mycobacterium paratuberculosis growth in vitro” (2008).

Experiments:
[1] = system: Mycobacterium avium subsp. paratuberculosis; assay: Antituberculosis activity against Mycobacterium paratuberculosis JTC303 isolated from bovine assessed as minimum drug level required for inhibition by MGIT 960 susceptibility test; assay type: functional
In short: (§1)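 10^5 to 10^6 CFU from single-cell suspensions inoculated in duplicate into MGIT ParaTB medium with supplement and egg yolk. Drugs were at final 0.5–64.0 μg/ml, with 128.0 μg/ml added for some strains. Tubes were incubated at 37°C in MGIT 960. Inhibition is the lowest concentration giving a time to detection longer than a drug-free 1:100 inoculum control. Killing is no positive signal through 56 days.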

[2] = system: Mycobacterium avium subsp. paratuberculosis; assay: Antituberculosis activity against Mycobacterium paratuberculosis JTC303 isolated from bovine assessed as minimum drug level required for killing after 56 days by MGIT 960 susceptibility test; assay type: functional; in short: as §1
[3] = system: Mycobacterium avium subsp. paratuberculosis; assay: Antituberculosis activity against Mycobacterium paratuberculosis UCF-4 isolated from Crohn's disease patient assessed as minimum drug level required for inhibition by MGIT 960 susceptibility test; assay type: functional; in short: as §1
[4] = system: Mycobacterium avium subsp. paratuberculosis; assay: Antituberculosis activity against Mycobacterium paratuberculosis UCF-4 isolated from Crohn's disease patient assessed as minimum drug level required for killing after 56 days by MGIT 960 susceptibility test; assay type: functional; in short: as §1
[5] = system: Mycobacterium avium subsp. paratuberculosis; assay: Antituberculosis activity against Mycobacterium paratuberculosis UCF-5 isolated from Crohn's disease patient assessed as minimum drug level required for inhibition by MGIT 960 susceptibility test; assay type: functional; in short: as §1
[6] = system: Mycobacterium avium subsp. paratuberculosis; assay: Antituberculosis activity against Mycobacterium paratuberculosis UCF-5 isolated from Crohn's disease patient assessed as minimum drug level required for killing after 56 days by MGIT 960 susceptibility test; assay type: functional; in short: as §1
[7] = system: Mycobacterium avium subsp. paratuberculosis; assay: Antituberculosis activity against Mycobacterium paratuberculosis UCF-7 isolated from Crohn's disease patient assessed as minimum drug level required for inhibition by MGIT 960 susceptibility test; assay type: functional; in short: as §1
[8] = system: Mycobacterium avium subsp. paratuberculosis; assay: Antituberculosis activity against Mycobacterium paratuberculosis UCF-7 isolated from Crohn's disease patient assessed as minimum drug level required for killing after 56 days by MGIT 960 susceptibility test; assay type: functional; in short: as §1
[9] = system: Mycobacterium avium subsp. paratuberculosis; assay: Antituberculosis activity against Mycobacterium paratuberculosis B213 isolated from bovine assessed as minimum drug level required for inhibition by MGIT 960 susceptibility test; assay type: functional; in short: as §1
[10] = system: Mycobacterium avium subsp. paratuberculosis; assay: Antituberculosis activity against Mycobacterium paratuberculosis B213 isolated from bovine assessed as minimum drug level required for killing after 56 days by MGIT 960 susceptibility test; assay type: functional; in short: as §1
[11] = system: Mycobacterium avium subsp. paratuberculosis; assay: Antituberculosis activity against Mycobacterium paratuberculosis B236 isolated from bovine assessed as minimum drug level required for inhibition by MGIT 960 susceptibility test; assay type: functional; in short: as §1
[12] = system: Mycobacterium avium subsp. paratuberculosis; assay: Antituberculosis activity against Mycobacterium paratuberculosis B236 isolated from bovine assessed as minimum drug level required for killing after 56 days by MGIT 960 susceptibility test; assay type: functional; in short: as §1
[13] = system: Mycobacterium avium subsp. paratuberculosis; assay: Antituberculosis activity against Mycobacterium paratuberculosis B238 isolated from bovine assessed as minimum drug level required for inhibition by MGIT 960 susceptibility test; assay type: functional; in short: as §1
[14] = system: Mycobacterium avium subsp. paratuberculosis; assay: Antituberculosis activity against Mycobacterium paratuberculosis B238 isolated from bovine assessed as minimum drug level required for killing after 56 days by MGIT 960 susceptibility test; assay type: functional; in short: as §1
Mycobacterium avium [15] = assay: Antituberculosis activity against Mycobacterium avium ATCC 35712 isolated from chicken assessed as minimum drug level required for inhibition by MGIT 960 susceptibility test; assay type: functional; in short: as §1
[16] = system: Mycobacterium avium subsp. paratuberculosis; assay: Antituberculosis activity against Mycobacterium paratuberculosis UCF-8 isolated from Crohn's disease patient assessed as minimum drug level required for inhibition by MGIT 960 susceptibility test; assay type: functional; in short: as §1
[17] = system: Mycobacterium avium subsp. paratuberculosis; assay: Antituberculosis activity against Mycobacterium paratuberculosis B244 isolated from bovine assessed as minimum drug level required for inhibition by MGIT 960 susceptibility test; assay type: functional; in short: as §1
[18] = system: Mycobacterium avium subsp. paratuberculosis; assay: Antituberculosis activity against Mycobacterium paratuberculosis B244 isolated from bovine assessed as minimum drug level required for killing after 56 days by MGIT 960 susceptibility test; assay type: functional; in short: as §1
[19] = system: Mycobacterium avium subsp. paratuberculosis; assay: Antituberculosis activity against Mycobacterium paratuberculosis ATCC 19698 isolated from bovine assessed as lowest drug level required for killing by MGIT 960 susceptibility test; assay type: functional
In short: (§2)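 M. paratuberculosis ATCC 19698 at 10^6 CFU per MGIT ParaTB tube in duplicate, drugs at final 1.0–64.0 μg/ml, 37°C in MGIT 960. Inhibition is the lowest concentration whose time to detection exceeds the 1:100 diluted-inoculum solvent control. No detectable growth means the tube never signals positive through 56 days.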

Mycobacterium avium [20] = assay: Antituberculosis activity against Mycobacterium avium ATCC 25291 isolated from chicken assessed as minimum drug level required for inhibition by MGIT 960 susceptibility test; assay type: functional; in short: as §1
Mycobacterium avium [21] = assay: Antituberculosis activity against Mycobacterium avium ATCC 25291 isolated from chicken assessed as minimum drug level required for killing within 15 days by MGIT 960 susceptibility test; assay type: functional
Mycobacterium avium [22] = assay: Antituberculosis activity against Mycobacterium avium 104 isolated from AIDS patient assessed as minimum drug level required for inhibition by MGIT 960 susceptibility test; assay type: functional; in short: as §1
Mycobacterium avium [23] = assay: Antituberculosis activity against Mycobacterium avium 104 isolated from AIDS patient assessed as minimum drug level required for killing within 15 days by MGIT 960 susceptibility test; assay type: functional
Mycobacterium avium [24] = assay: Antituberculosis activity against Mycobacterium avium JTC48627 isolated from bison fecal sample assessed as minimum drug level required for inhibition by MGIT 960 susceptibility test; assay type: functional, Feces; in short: as §1
Mycobacterium avium [25] = assay: Antituberculosis activity against Mycobacterium avium JTC48627 isolated from bison fecal sample assessed as minimum drug level required for killing within 15 days by MGIT 960 susceptibility test; assay type: functional, Feces
Mycobacterium avium [26] = assay: Antituberculosis activity against Mycobacterium avium JTC981 isolated from bongo fecal sample assessed as minimum drug level required for inhibition by MGIT 960 susceptibility test; assay type: functional, Feces; in short: as §1
Mycobacterium avium [27] = assay: Antituberculosis activity against Mycobacterium avium JTC981 isolated from bongo fecal sample assessed as minimum drug level required for killing within 15 days by MGIT 960 susceptibility test; assay type: functional, Feces
Mycobacterium avium [28] = assay: Antituberculosis activity against Mycobacterium avium EPA3 isolated from water assessed as minimum drug level required for killing within 15 days by MGIT 960 susceptibility test; assay type: functional
Mycobacterium avium [29] = assay: Antituberculosis activity against Mycobacterium avium WSLH1544 isolated from water assessed as minimum drug level required for killing within 15 days by MGIT 960 susceptibility test; assay type: functional
Mycolicibacterium phlei [30] = assay: Antituberculosis activity against Mycobacterium phlei ATCC 11758 assessed as minimum drug level required for inhibition by MGIT 960 susceptibility test; assay type: functional
In short: (§3)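 MGIT ParaTB tubes were supplemented with egg yolk and inoculated in duplicate with 10^5 to 10^6 CFU from single-cell suspensions. Thiopurines were dissolved in 0.05 M NaOH in 10 mM PBS and tested at final 0.5 to 64.0 μg/ml, with 128.0 μg/ml added for some strains. Tubes ran at 37°C in the MGIT 960. The value is the lowest concentration giving a time-to-detection longer than a drug-free 1:100 inoculum control.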

Mycolicibacterium phlei [31] = assay: Antituberculosis activity against Mycobacterium phlei ATCC 11758 assessed as minimum drug level required for killing after 56 days by MGIT 960 susceptibility test; assay type: functional
In short: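 Duplicate MGIT ParaTB tubes with egg yolk and supplement received 10^5 to 10^6 CFU and thiopurine (in 0.05 M NaOH/10 mM PBS) at final 0.5 to 64.0 μg/ml, plus 128.0 μg/ml for some strains. Tubes were incubated at 37°C in the MGIT 960. The value is the minimum concentration whose tubes never signalled positive by 56 days.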

[32] = system: Mycolicibacterium smegmatis; assay: Antituberculosis activity against Mycobacterium smegmatis ATCC 14468 assessed as minimum drug level required for inhibition by MGIT 960 susceptibility test; assay type: functional; in short: as §3
[33] = system: Mycolicibacterium smegmatis; assay: Antituberculosis activity against Mycobacterium smegmatis ATCC 14468 assessed as minimum drug level required for killing after 56 days by MGIT 960 susceptibility test; assay type: functional; in short: as §1
Escherichia coli [34] = assay: Antituberculosis activity against Escherichia coli ATCC 25922 clinical isolate assessed as minimum drug level required for inhibition by MGIT 960 susceptibility test; assay type: functional
Escherichia coli [35] = assay: Antituberculosis activity against Escherichia coli ATCC 25922 clinical isolate assessed as minimum drug level required for killing after 56 days by MGIT 960 susceptibility test; assay type: functional
Enterococcus faecalis [36] = assay: Antituberculosis activity against Enterococcus faecalis ATCC 29212 isolated from human urine assessed as minimum drug level required for inhibition by MGIT 960 susceptibility test; assay type: functional
Enterococcus faecalis [37] = assay: Antituberculosis activity against Enterococcus faecalis ATCC 29212 isolated from human urine assessed as minimum drug level required for killing after 56 days by MGIT 960 susceptibility test; assay type: functional
[38] = system: Mycobacterium avium subsp. paratuberculosis; assay: Antituberculosis activity against Mycobacterium paratuberculosis ATCC 19698 isolated from bovine assessed as lowest drug level producing inhibition at 10^6 CFU of inoculum by MGIT 960 susceptibility test; assay type: functional; in short: as §2
[39] = system: Mycobacterium avium subsp. paratuberculosis; assay: Antituberculosis activity against Mycobacterium paratuberculosis ATCC 19698 isolated from bovine assessed as lowest drug level producing inhibition at 10^6 CFU of inoculum by agar counting method; assay type: functional
In short: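 ATCC 19698 at 10^6 CFU was exposed to drug (1.0–64.0 μg/ml) in MGIT ParaTB medium at 37°C. Aliquots taken at 3 and 5 days were centrifuged, resuspended in PBS and declumped with glass beads. Serial dilutions were plated in quadruplicate on 7H10/OADC/mycobactin J and counted after 8 weeks. Inhibition is the lowest concentration giving a 2 log10 (99%) CFU reduction.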

[40] = system: Mycobacterium avium subsp. paratuberculosis; assay: Antituberculosis activity against Mycobacterium paratuberculosis ATCC 19698 isolated from bovine assessed as minimum drug level resulting in no detectable growth at 10^6 CFU of inoculum after 56 days by MGIT 960 susceptibility test; assay type: functional; in short: as §2
Mycobacterium avium [41] = assay: Antituberculosis activity against Mycobacterium avium ATCC 35712 isolated from chicken assessed as minimum drug level required for killing after 56 days by MGIT 960 susceptibility test; assay type: functional; in short: as §1

Measured: Activity

Cn1cnc([N+](=O)[O-])c1Sc1ncnc2[nH]cnc12 [AZATHIOPRINE]
2 µg/mL: [1] | [5] | [16] | Mycolicibacterium phlei [30]
8 µg/mL: [9] | [11] | [17]
32 µg/mL: Mycolicibacterium phlei [31]
>128 µg/mL: [32] | [33] | Escherichia coli [34] | Escherichia coli [35] | Enterococcus faecalis [36] | Enterococcus faecalis [37]
64 µg/mL: Mycobacterium avium [24]
1 µg/mL: [7]
4 µg/mL: [3]
>32 µg/mL: [2] | [4] | [6] | [10] | [12] | [14] | [18]
16 µg/mL: [8] | [13] | [19]
not listed: [38] | [39] | [40] | Mycobacterium avium [41]
>64 µg/mL: all other assays above

CC[C@H]1OC(=O)[C@H](C)[C@@H](O[C@H]2C[C@@](C)(OC)[C@@H](O)[C@H](C)O2)[C@H](C)[C@@H](O[C@@H]2O[C@H](C)C[C@H](N(C)C)[C@H]2O)[C@](C)(O)C[C@@H](C)CN(C)[C@H](C)[C@@H](O)[C@]1(C)O [AZITHROMYCIN]
0.5 µg/mL: [5] | [7] | [11]
2 µg/mL: [4] | [6] | [10]
1 µg/mL: [1] | [3] | [8] | [9] | [14] | Mycobacterium avium [15]
16 µg/mL: [40] | Mycobacterium avium [41]
>0.5 µg/mL: [13]
4 µg/mL: [38] | [39] | [2] | [12]
